Source: ChEMBL document CHEMBL1287652, “QSAR modeling, synthesis and bioassay of diverse leukemia RPMI-8226 cell line active agents” (2010)

Legend:
Format in all cases: functional
SNB-75 = assay: Antitumor activity against human SNB75 cells at 10 uM after 48 hrs by sulforhodamine B assay relative to control; conditions: SNB-75, 48 h, values are per cent of control
Summary of the method: (§1)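 NCI panel lines were grown in RPMI-1640 with 5% FBS and 2 mM L-glutamine and seeded at 5000–40,000 cells/well according to doubling time. After 24 h at 37 °C, 5% CO2, one dose from a DMSO stock was added for 48 h. Cells were TCA-fixed (10% final adherent, 16% suspension), SRB-stained and read at 515 nm. Percent growth is relative to untreated control.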

ACHN = assay: Antitumor activity against human ACHN cells at 10 uM after 48 hrs by sulforhodamine B assay relative to control; conditions: values are per cent of control
Summary of the method: (§2)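 Single-dose screen in a 55-line panel. Cells in RPMI-1640 with 5% FBS and 2 mM glutamine were preincubated for 24 h, then exposed to compound (DMSO stock diluted in medium) for 48 h at 37 °C with 5% CO2. Cells were fixed with cold TCA, stained with 0.4% SRB in 1% acetic acid, and dye was solubilized in 10 mM Tris base and read at 515 nm. Growth is given as percent of untreated control.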

U-251 = assay: Antitumor activity against human U251 cells at 10 uM after 48 hrs by sulforhodamine B assay relative to control; conditions: U-251, 48 h, values are per cent of control
Summary of the method: (§3)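 NCI panel line grown in RPMI-1640 with 5% FBS and 2 mM L-glutamine, plated at 5000–40,000 cells/well, 24 h preincubation. Single final 10 µM from DMSO stock, 48 h at 37 °C, 5% CO2. TCA fixation (10% adherent, 16% suspension), SRB stain, absorbance 515 nm. Percent growth relative to untreated control.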

SK-MEL-5 = assay: Antitumor activity against human SK-MEL-5 cells at 10 uM after 48 hrs by sulforhodamine B assay relative to control; conditions: SK-MEL-5, 48 h, values are per cent of control; summary of the method: as §1
NCI-H322M = assay: Antitumor activity against human NCI-H322M cells at 10 uM after 48 hrs by sulforhodamine B assay relative to control; conditions: values are per cent of control; summary of the method: as §1
SNB-19 = assay: Antitumor activity against human SNB19 cells at 10 uM after 48 hrs by sulforhodamine B assay relative to control; conditions: SNB-19, 48 h, values are per cent of control; summary of the method: as §1
MDA-MB-468 = assay: Antitumor activity against human MDA-MB-468 cells at 10 uM after 48 hrs by sulforhodamine B assay relative to control; conditions: MDA-MB-468, 48 h, values are per cent of control; summary of the method: as §1
COLO 205 = assay: Antitumor activity against human COLO205 cells at 10 uM after 48 hrs by sulforhodamine B assay relative to control; conditions: COLO 205, 48 h, values are per cent of control; summary of the method: as §2
MOLT-4 = assay: Antitumor activity against human MOLT4 cells at 10 uM after 48 hrs by sulforhodamine B assay relative to control; conditions: MOLT-4, 48 h, values are per cent of control; summary of the method: as §1
IGROV-1 = assay: Antitumor activity against human IGROV1 cells at 10 uM after 48 hrs by sulforhodamine B assay relative to control; conditions: IGROV-1, 48 h, values are per cent of control; summary of the method: as §2
NCI-H226 = assay: Antitumor activity against human NCI-H226 cells at 10 uM after 48 hrs by sulforhodamine B assay relative to control; conditions: NCI-H226, 48 h, values are per cent of control; summary of the method: as §1
SK-MEL-2 = assay: Antitumor activity against human SK-MEL-2 cells at 10 uM after 48 hrs by sulforhodamine B assay relative to control; conditions: SK-MEL-2, 48 h, values are per cent of control; summary of the method: as §1
DU-145 = assay: Antitumor activity against human DU145 cells at 10 uM after 48 hrs by sulforhodamine B assay relative to control; conditions: DU-145, 48 h, values are per cent of control; summary of the method: as §2
SK-MEL-28 = assay: Antitumor activity against human SK-MEL-28 cells at 10 uM after 48 hrs by sulforhodamine B assay relative to control; conditions: SK-MEL-28, 48 h, values are per cent of control; summary of the method: as §1
OVCAR-8 = assay: Antitumor activity against human OVCAR8 cells at 10 uM after 48 hrs by sulforhodamine B assay relative to control; conditions: OVCAR-8, 48 h, values are per cent of control; summary of the method: as §1
EKVX = assay: Antitumor activity against human EKVX cells at 10 uM after 48 hrs by sulforhodamine B assay relative to control; conditions: values are per cent of control; summary of the method: as §2
HL-60(TB) = assay: Antitumor activity against human HL-60(TB) cells at 10 uM after 48 hrs by sulforhodamine B assay relative to control; conditions: HL-60, 48 h
Summary of the method: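 Single-dose NCI screen. Cells were in RPMI-1640 with 5% FBS and 2 mM L-glutamine, plated by doubling time and held 24 h at 37 °C in 5% CO2 before dosing. Exposure was 48 h. Suspension cells were fixed in situ with TCA (final 16%), SRB-stained, and read at 515 nm. Percentage growth was expressed relative to untreated control cells.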

SW-620 = assay: Antitumor activity against human SW620 cells at 10 uM after 48 hrs by sulforhodamine B assay relative to control; conditions: SW-620, 48 h, values are per cent of control; summary of the method: as §3
OVCAR-5 = assay: Antitumor activity against human OVCAR5 cells at 10 uM after 48 hrs by sulforhodamine B assay relative to control; conditions: OVCAR-5, 48 h, values are per cent of control; summary of the method: as §1
UO-31 = assay: Antitumor activity against human UO31 cells at 10 uM after 48 hrs by sulforhodamine B assay relative to control; conditions: UO-31, 48 h, values are per cent of control; summary of the method: as §3
MDA-MB-435 = assay: Antitumor activity against human MDA-MB-435 cells at 10 uM after 48 hrs by sulforhodamine B assay relative to control; conditions: MDA-MB-435, 48 h, values are per cent of control; summary of the method: as §2
BT-549 = assay: Antitumor activity against human BT549 cells at 10 uM after 48 hrs by sulforhodamine B assay relative to control; conditions: BT-549, 48 h, values are per cent of control; summary of the method: as §2
HT-29 = assay: Antitumor activity against human HT-29 cells at 10 uM after 48 hrs by sulforhodamine B assay relative to control; conditions: HT-29, 48 h, values are per cent of control; summary of the method: as §2
[1] = Antitumor activity against human Hs 578T cells at 10 uM after 48 hrs by sulforhodamine B assay relative to control; conditions: values are per cent of control; summary of the method: as §2
NCI-H460 = assay: Antitumor activity against human NCI-H460 cells at 10 uM after 48 hrs by sulforhodamine B assay relative to control; conditions: NCI-H460, 48 h, values are per cent of control; summary of the method: as §1
Malme-3M = assay: Antitumor activity against human MALME-3M cells at 10 uM after 48 hrs by sulforhodamine B assay relative to control; conditions: values are per cent of control; summary of the method: as §2
T47D = assay: Antitumor activity against human T47D cells at 10 uM after 48 hrs by sulforhodamine B assay relative to control; conditions: values are per cent of control; summary of the method: as §3
A549 = assay: Antitumor activity against human A549 cells at 10 uM after 48 hrs by sulforhodamine B assay relative to control; conditions: A549, 48 h, values are per cent of control; summary of the method: as §2
786-0 = assay: Antitumor activity against human 786-0 cells at 10 uM after 48 hrs by sulforhodamine B assay relative to control; conditions: 786-0, 48 h, values are per cent of control; summary of the method: as §2

SMILES: COc1ccc(NC(=O)Nc2ccc(OCCCOc3ccc(NC(=O)Nc4ccc(OC)cc4)cc3)cc2)cc1
- growth, % of control at 10 µM (SNB-75): 101%
- growth, % of control at 10 µM (ACHN): > 100%
- growth, % of control at 10 µM (U-251): 89.8%
- growth, % of control at 10 µM (SK-MEL-5): 99.5%
- growth, % of control at 10 µM (NCI-H322M): 90.2%
- growth, % of control at 10 µM (SNB-19): 94.5%
- growth, % of control at 10 µM (MDA-MB-468): 91.1%
- growth, % of control at 10 µM (COLO 205): 124%
- growth, % of control at 10 µM (MOLT-4): 95.5%
- growth, % of control at 10 µM (IGROV-1): 90.2%
- growth, % of control at 10 µM (NCI-H226): 121%
- growth, % of control at 10 µM (SK-MEL-2): 108%
- growth, % of control at 10 µM (DU-145): 107%
- growth, % of control at 10 µM (SK-MEL-28): 204%
- growth, % of control at 10 µM (OVCAR-8): 70.1%
- growth, % of control at 10 µM (EKVX): 86.7%
- inhibition at 10 µM (HL-60(TB)): 90.4%
- growth, % of control at 10 µM (SW-620): 118%
- growth, % of control at 10 µM (OVCAR-5): 88.4%
- growth, % of control at 10 µM (UO-31): 71.4%
- growth, % of control at 10 µM (MDA-MB-435): 109%
- growth, % of control at 10 µM (BT-549): 88.1%
- growth, % of control at 10 µM (HT-29): 107%
- growth, % of control at 10 µM [1]: 88.2%
- growth, % of control at 10 µM (NCI-H460): 96.8%
- growth, % of control at 10 µM (Malme-3M): 93.3%
- growth, % of control at 10 µM (T47D): 83.6%
- growth, % of control at 10 µM (A549): 111%
- growth, % of control at 10 µM (786-0): 86.9%

SMILES: O=C(Nc1ccc(Cl)cc1)Nc1ccc(OCCCOc2ccc(NC(=O)Nc3ccc(Cl)cc3)cc2)cc1
- growth, % of control at 10 µM (SNB-75): 92.2%
- growth, % of control at 10 µM (ACHN): 106%
- growth, % of control at 10 µM (U-251): 103%
- growth, % of control at 10 µM (SK-MEL-5): > 100%
- growth, % of control at 10 µM (NCI-H322M): 102%
- growth, % of control at 10 µM (SNB-19): 108%
- growth, % of control at 10 µM (MDA-MB-468): 114%
- growth, % of control at 10 µM (COLO 205): 166%
- growth, % of control at 10 µM (MOLT-4): 118%
- growth, % of control at 10 µM (IGROV-1): 85.1%
- growth, % of control at 10 µM (NCI-H226): 123%
- growth, % of control at 10 µM (SK-MEL-2): 118%
- growth, % of control at 10 µM (DU-145): 121%
- growth, % of control at 10 µM (SK-MEL-28): 111%
- growth, % of control at 10 µM (OVCAR-8): 64.1%
- growth, % of control at 10 µM (EKVX): 95%
- inhibition at 10 µM (HL-60(TB)): 105%
- growth, % of control at 10 µM (SW-620): 104%
- growth, % of control at 10 µM (OVCAR-5): 94.6%
- growth, % of control at 10 µM (UO-31): 68.8%
- growth, % of control at 10 µM (MDA-MB-435): 110%
- growth, % of control at 10 µM (BT-549): 102%
- growth, % of control at 10 µM (HT-29): 114%
- growth, % of control at 10 µM [1]: 85.4%
- growth, % of control at 10 µM (NCI-H460): 103%
- growth, % of control at 10 µM (Malme-3M): 101%
- growth, % of control at 10 µM (T47D): 106%
- growth, % of control at 10 µM (A549): 107%
- growth, % of control at 10 µM (786-0): 93.7%

SMILES: COc1ccc(NC(=O)Nc2ccccc2OCCCOc2ccccc2NC(=O)Nc2ccc(OC)cc2)cc1
- growth, % of control at 10 µM (SNB-75): -34.8%
- growth, % of control at 10 µM (ACHN): 46.3%
- growth, % of control at 10 µM (U-251): -50.9%
- growth, % of control at 10 µM (SK-MEL-5): 48.7%
- growth, % of control at 10 µM (NCI-H322M): 82.4%
- growth, % of control at 10 µM (SNB-19): 47.6%
- growth, % of control at 10 µM (MDA-MB-468): 22.6%
- growth, % of control at 10 µM (COLO 205): 18.6%
- growth, % of control at 10 µM (MOLT-4): -5.8%
- growth, % of control at 10 µM (IGROV-1): 4.9%
- growth, % of control at 10 µM (NCI-H226): 87.1%
- growth, % of control at 10 µM (SK-MEL-2): 65.8%
- growth, % of control at 10 µM (DU-145): 39.4%
- growth, % of control at 10 µM (SK-MEL-28): 45.7%
- growth, % of control at 10 µM (OVCAR-8): -65.3%
- growth, % of control at 10 µM (EKVX): 2.2%
- inhibition at 10 µM (HL-60(TB)): 18.8%
- growth, % of control at 10 µM (SW-620): 0.7%
- growth, % of control at 10 µM (OVCAR-5): 46%
- growth, % of control at 10 µM (UO-31): -20.7%
- growth, % of control at 10 µM (MDA-MB-435): 41.6%
- growth, % of control at 10 µM (BT-549): 81.2%
- growth, % of control at 10 µM (HT-29): 54.9%
- growth, % of control at 10 µM [1]: 46.4%
- growth, % of control at 10 µM (NCI-H460): 17.7%
- growth, % of control at 10 µM (Malme-3M): 55.1%
- growth, % of control at 10 µM (T47D): 9.2%
- growth, % of control at 10 µM (A549): -80%
- growth, % of control at 10 µM (786-0): -31.5%
